The text below walks through data of ChEMBL document CHEMBL4138211, “Regio- and stereoselective synthesis of dispirooxindole-pyrrolocarbazole hybrids via 1,3-dipolar cycloaddition reactions: Cytotoxic activity and SAR studies” (Eur J Med Chem, 2018).

Calls of active or inactive are those of the source. The calls are words filed in the database; no cut-off is given here.

The subject of experiment [1] is MCF7. Briefly: Antiproliferative activity against human MCF7 cells after 48 hrs by MTT assay. The settings on record: for IC50: MCF7, 48 h. It counts as functional, cell-based. The method in brief:
(§1)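 Cells grown 1×10⁴/well for 48 h to about 75% confluence. Medium then replaced with fresh medium containing serially diluted compounds, followed by a further 48 h. MTT added for 4 h at 37 °C and formazan dissolved in DMSO for 10 min. OD read at 620 nm. IC50 taken from the viability–concentration survival curve. Three independent experiments, each in triplicate.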
(In general: Tetrazolium assays rely on reduction of a dye to a coloured formazan, in cell work by metabolically active cells.)

Experiment [2] relates to MCF7. Kind of experiment: Induction of apoptosis in human MCF7 cells assessed as nuclear fragmentation after 24 hrs by DAPI staining-based fluorescence microscopic analysis. It counts as functional, cell-based. The method in brief: (§2)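 Cells plated on glass coverslips and treated for 24 h, then fixed. Permeabilised with 0.2% Triton X-100 for 10 min at room temperature. DAPI applied for 3 min under a coverslip. Nuclei inspected by fluorescence microscopy for condensed chromatin and fragmentation, against untreated cells.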

Experiment [3] has as its system MCF7. Kind of experiment: Induction of apoptosis in human MCF7 cells assessed as damaged cell membranes by acridine orange/ethidium bromide staining-based fluorescence microscopic analysis. It counts as functional. The method in brief:
(§3)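 Treated cells collected and washed in PBS (pH 7.2). Stained with a 1:1 AO/EtBr mixture (each dye […] in water) and held 2 min. Washed twice in PBS and viewed by fluorescence microscopy at 400× with 480 nm excitation. Green intact-membrane cells distinguished from orange/red membrane-damaged cells.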

The test system of experiment [4] is MCF7. Kind of experiment: Induction of apoptosis in human MCF7 cells assessed as nuclear condensation by acridine orange/ethidium bromide staining-based fluorescence microscopic analysis. It counts as functional, cell-based. The method in brief:
as §3

Experiment [5] relates to MCF7. Kind of experiment: Induction of apoptosis in human MCF7 cells by acridine orange/ethidium bromide staining-based fluorescence microscopic analysis. It counts as functional, cell-based. The method in brief: as §3
The test system of experiment [6] is A549. Briefly: Induction of apoptosis in human A549 cells assessed as membrane blebbing after 24 hrs by brightfield inverted light microscopic analysis. It counts as functional, cell-based.
The subject of experiment [7] is MCF7. Kind of experiment: Induction of apoptosis in human MCF7 cells assessed as membrane blebbing after 24 hrs by brightfield inverted light microscopic analysis. It counts as functional, cell-based.
In experiment [8] the test system is A549. Briefly: Induction of apoptosis in human A549 cells assessed as nuclear fragmentation after 24 hrs by DAPI staining-based fluorescence microscopic analysis. It counts as functional, cell-based. In short, it runs like this:
as §2

Experiment [9] deals with MCF7. Kind of experiment: Induction of apoptosis in human MCF7 cells assessed as formation of floating cells after 24 hrs by brightfield inverted light microscopic analysis. It counts as functional, cell-based.
Experiment [10] relates to A549. Briefly: Induction of apoptosis in human A549 cells assessed as cell shrinkage after 24 hrs by brightfield inverted light microscopic analysis. It counts as functional, cell-based.
For experiment [11], the system named is A549. Briefly: Induction of apoptosis in human A549 cells assessed as formation of floating cells after 24 hrs by brightfield inverted light microscopic analysis. It counts as functional, cell-based.
Experiment [12] deals with A549. Briefly: Induction of apoptosis in human A549 cells by acridine orange/ethidium bromide staining-based fluorescence microscopic analysis. It counts as functional, cell-based. The method in brief: as §3
Experiment [13] has as its system MCF7. Kind of experiment: Induction of apoptosis in human MCF7 cells assessed as chromatin condensation after 24 hrs by DAPI staining-based fluorescence microscopic analysis. It counts as functional, cell-based. The method in brief: as §2
Experiment [14] deals with MCF7. Briefly: Induction of apoptosis in human MCF7 cells assessed as cell shrinkage after 24 hrs by brightfield inverted light microscopic analysis. It counts as functional, cell-based.
Experiment [15] has as its system A549. Kind of experiment: Antiproliferative activity against human A549 cells after 48 hrs by MTT assay. It counts as functional, cell-based. The settings on record: for IC50: A549, 48 h. In short, it runs like this:
as §1

One may read the IC50 as the point on the concentration scale where inhibition reaches its midpoint. The low end stands for higher potency, the high end for lower potency. Consider `O=C1Nc2ccccc2[C@]12N[C@H](c1ccccc1)[C@H](c1ccccc1)[C@@]21CCc2c([nH]c3ccc(Cl)cc23)C1=O`, for which the Activity result in the experiment with MCF7 [1] and in the experiment with A549 [15] was “Dose-dependent effect” each time. In addition, the values for the IC50 in the experiment on MCF7 [1] and in the experiment on A549 [15] were 18 µM and 15 µM, respectively. The outcome with MCF7 [2] and with MCF7 [13] was Active. Moreover, the result with MCF7 [3], in the experiment on MCF7 [4], with MCF7 [5], in the experiment on A549 [6], with MCF7 [7] and in the experiment with A549 [8] was inactive. Besides, the outcome in the experiment with MCF7 [9], with A549 [10], with A549 [11], in the experiment with A549 [12] and in the experiment with MCF7 [14] was inactive.
Turning to `O=C1Nc2ccccc2[C@]12N[C@H](c1ccccc1)[C@H](c1ccccc1)[C@@]21CCc2c([nH]c3ccccc23)C1=O`, the Activity result in the experiment with MCF7 [1] and in the experiment with A549 [15] was “Dose-dependent effect” throughout. The IC50 was 15 µM in the experiment on MCF7 [1] and 17 µM with A549 [15]. For the same compound, in the experiment on MCF7 [2], the outcome was Active. Further, the outcome with MCF7 [3], in the experiment with MCF7 [4], in the experiment on MCF7 [5], with A549 [6], in the experiment on MCF7 [7] and with A549 [8] was inactive. Besides, the outcome with MCF7 [9], in the experiment with A549 [10], in the experiment with A549 [11], in the experiment with A549 [12] and with MCF7 [14] was inactive.
For the compound `COc1ccc([C@H]2[C@@H](c3ccccc3)N[C@@]3(C(=O)Nc4ccccc43)[C@]23CCc2c([nH]c4ccc(Cl)cc24)C3=O)cc1`, the Activity result in the experiment on MCF7 [1] and in the experiment on A549 [15] was “Dose-dependent effect” in each case. Moreover, the half-inhibitory concentration (IC50) in the experiment with MCF7 [1] came to 19 µM; in the experiment on A549 [15], 18 µM. For the same compound, the result in the experiment with MCF7 [2] and in the experiment with MCF7 [13] was Active. The result in the experiment with MCF7 [3], with MCF7 [4], in the experiment with MCF7 [5], in the experiment on A549 [6], in the experiment with MCF7 [7] and with A549 [8] was inactive. The outcome with MCF7 [9], with A549 [10], in the experiment on A549 [11], in the experiment on A549 [12] and with MCF7 [14] was inactive.
Turning to `O=C1Nc2ccccc2[C@]12N[C@H](c1ccccc1)[C@H](c1cccs1)[C@@]21CCc2c([nH]c3ccccc23)C1=O`, the Activity result in the experiment on MCF7 [1] and in the experiment with A549 [15] was “Dose-dependent effect” each time. Also, the results for the IC50 with MCF7 [1] and in the experiment with A549 [15] were 15 µM and 16 µM, respectively. Besides, the result in the experiment with MCF7 [2] and in the experiment with A549 [12] was Active. In addition, the outcome in the experiment on MCF7 [3], in the experiment with MCF7 [4], with MCF7 [5], with A549 [6], in the experiment on MCF7 [7] and in the experiment with A549 [8] was inactive. Moreover, the result in the experiment on MCF7 [9], in the experiment on A549 [10], with A549 [11] and with MCF7 [14] was inactive.
Consider `Cc1ccc2[nH]c3c(c2c1)CC[C@]1(C3=O)[C@@H](c2cccs2)[C@@H](c2ccccc2)N[C@@]12C(=O)Nc1ccccc12`, for which the Activity result in the experiment with MCF7 [1], in the experiment with A549 [6], in the experiment with MCF7 [7], with MCF7 [9], in the experiment on A549 [10] and with A549 [11] was “Dose-dependent effect” each time. In addition, the Activity entry with MCF7 [14] and in the experiment with A549 [15] was “Dose-dependent effect” each time. Moreover, the half-maximal inhibitory concentration (IC50) with MCF7 [1] came out at 14 µM; in the experiment on A549 [15], 15 µM. Also, the result in the experiment with MCF7 [2], in the experiment with MCF7 [3], with MCF7 [4], in the experiment with MCF7 [5], with A549 [8] and in the experiment on A549 [12] was Active.
On to `Cc1ccc2[nH]c3c(c2c1)CC[C@]1(C3=O)[C@@H](c2ccccc2)[C@@H](c2ccccc2)N[C@@]12C(=O)Nc1ccccc12`, for which the Activity entry in the experiment with MCF7 [1] and with A549 [15] was “Dose-dependent effect” in each case. The IC50 in the experiment on MCF7 [1] came to 19 µM; in the experiment on A549 [15] it was 18 µM. The result in the experiment with MCF7 [2] and in the experiment with MCF7 [13] was Active. The result with MCF7 [3], with MCF7 [4], in the experiment with MCF7 [5], with A549 [6], in the experiment with MCF7 [7] and with A549 [8] was inactive. For the same compound, the result in the experiment on MCF7 [9], with A549 [10], with A549 [11], in the experiment with A549 [12] and in the experiment on MCF7 [14] was inactive.
For the compound `COc1ccc([C@H]2[C@@H](c3ccccc3)N[C@@]3(C(=O)Nc4ccccc43)[C@]23CCc2c([nH]c4ccc(C)cc24)C3=O)cc1`, the Activity result with MCF7 [1] and with A549 [15] was “Dose-dependent effect” each time. Further, the half-inhibitory concentration (IC50) in the experiment on MCF7 [1] came to 18 µM; in the experiment on A549 [15], 20 µM. Moreover, the result in the experiment on MCF7 [2] and in the experiment on MCF7 [13] was Active. In addition, the result with MCF7 [3], in the experiment with MCF7 [4], with MCF7 [5], with A549 [6], in the experiment with MCF7 [7] and in the experiment with A549 [8] was inactive. Besides, the result in the experiment on MCF7 [9], in the experiment with A549 [10], in the experiment with A549 [11], in the experiment with A549 [12] and with MCF7 [14] was inactive.
Regarding `COc1ccc([C@H]2[C@@H](c3ccccc3)N[C@@]3(C(=O)Nc4ccccc43)[C@]23CCc2c([nH]c4ccccc24)C3=O)cc1`, in the experiment on MCF7 [1], the Activity result is “Dose-dependent effect” and half-maximal inhibition (IC50) required 17 µM. In the experiment on A549 [15], the Activity entry is “Dose-dependent effect” and the IC50 is 21 µM.
